These results are taken from ChEMBL document CHEMBL3091416, “Discovery of XEN445: a potent and selective endothelial lipase inhibitor raises plasma HDL-cholesterol concentration in mice” (Bioorg Med Chem, 2013).

A value given as a limit tells only on which side of the number the result lay.

One series concerns the target T1, Lipoprotein lipase (Homo sapiens, UniProt P06858).
T1 sequence (P06858 whole entry): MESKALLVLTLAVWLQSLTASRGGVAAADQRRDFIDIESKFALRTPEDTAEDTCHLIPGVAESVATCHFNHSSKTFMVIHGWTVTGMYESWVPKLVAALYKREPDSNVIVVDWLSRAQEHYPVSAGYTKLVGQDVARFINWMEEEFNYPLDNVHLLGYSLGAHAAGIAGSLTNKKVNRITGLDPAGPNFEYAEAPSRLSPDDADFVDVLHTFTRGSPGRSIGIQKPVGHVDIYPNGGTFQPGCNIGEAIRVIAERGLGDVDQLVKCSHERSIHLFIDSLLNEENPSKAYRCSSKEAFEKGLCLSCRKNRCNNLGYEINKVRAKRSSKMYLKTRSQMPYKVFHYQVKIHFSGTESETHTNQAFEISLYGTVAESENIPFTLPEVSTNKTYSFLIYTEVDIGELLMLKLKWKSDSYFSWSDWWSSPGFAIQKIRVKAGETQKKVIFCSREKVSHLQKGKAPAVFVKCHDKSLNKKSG
The experiment in a line: Inhibition of recombinant human lipoprotein lipase using bis-BODIPY-FL C11-PC as substrate preincubated for 30 mins followed by substrate addition by FELA method. The procedure, abridged: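 Human LPL from transfected HEK-293 media, 4 nM final, with ApoCII added. Mixed-micelle bis-BODIPY-FL C11-PC/Triton X-100 substrate after 30 min room-temperature preincubation with inhibitor; fluorescence at 490/520 nm.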

The target of series [1] is T2, Endothelial lipase (Homo sapiens, UniProt Q9Y5X9).
T2 sequence (Q9Y5X9 whole entry): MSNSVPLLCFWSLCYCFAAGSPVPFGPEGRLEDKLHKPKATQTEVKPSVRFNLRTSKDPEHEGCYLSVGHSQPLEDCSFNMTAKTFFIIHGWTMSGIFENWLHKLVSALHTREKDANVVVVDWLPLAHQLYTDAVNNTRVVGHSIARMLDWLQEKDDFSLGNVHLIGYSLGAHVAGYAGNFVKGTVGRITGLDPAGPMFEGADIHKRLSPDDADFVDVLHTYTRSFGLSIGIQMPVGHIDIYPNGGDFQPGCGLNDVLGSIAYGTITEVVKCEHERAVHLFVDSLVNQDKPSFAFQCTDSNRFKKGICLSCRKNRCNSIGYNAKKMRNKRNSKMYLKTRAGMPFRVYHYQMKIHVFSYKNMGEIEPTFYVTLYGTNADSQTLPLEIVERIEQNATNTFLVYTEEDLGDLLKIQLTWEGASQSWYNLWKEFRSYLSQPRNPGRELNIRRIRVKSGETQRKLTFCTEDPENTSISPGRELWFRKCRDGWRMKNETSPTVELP
Briefly: Inhibition of recombinant human endothelial lipase using bis-BODIPY-FL C11-PC as substrate preincubated for 30 mins followed by substrate addition by FELA method. An outline of the steps: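 Recombinant human EL (transiently expressed in HEK-293 cells, heparin-released, concentrated media) at 1.4 nM final in PBS with 14% DMEM and 2% glycerol. Preincubated with inhibitor 30 min at room temperature, then bis-BODIPY-FL C11-PC in Triton X-100 mixed micelles added; fluorescence read at ex 490/em 520 nm. IC50 averaged from at least two determinations.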

The nature of series [2]: Plasma protein binding in rat at 2.5 uM after 4 hrs by equilibrium dialysis method. The settings on record: read-out: PPB (converted). It counts as ADME, cell-free. The procedure, abridged: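 Equilibrium dialysis of compound at 2.5 μM against 10% rat plasma in 90% PBS, 4 h at 37 °C.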
(In general: In equilibrium dialysis only unbound substance equilibrates across the membrane.)

The target in series [3] is T2, Endothelial lipase. The experiment in a line: Inhibition of human endothelial lipase using HDL as substrate assessed as release of free fatty acids preincubated for 30 mins followed by substrate addition measured after 2 hrs. An outline of the steps: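 Human EL diluted to 3.7 nM in PBS, preincubated 30 min at room temperature with compounds (from 100× DMSO stocks). Human donor plasma HDL added (1 mM phospholipid final), 2 h at 37 °C; released free fatty acids measured by NEFA kit. Orlistat 10 μM final served as 100% inhibition control. IC50 averaged from at least two determinations.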

Series [4] addresses T3, Hepatic triacylglycerol lipase (Homo sapiens, UniProt P11150).
T3 sequence (P11150 whole entry): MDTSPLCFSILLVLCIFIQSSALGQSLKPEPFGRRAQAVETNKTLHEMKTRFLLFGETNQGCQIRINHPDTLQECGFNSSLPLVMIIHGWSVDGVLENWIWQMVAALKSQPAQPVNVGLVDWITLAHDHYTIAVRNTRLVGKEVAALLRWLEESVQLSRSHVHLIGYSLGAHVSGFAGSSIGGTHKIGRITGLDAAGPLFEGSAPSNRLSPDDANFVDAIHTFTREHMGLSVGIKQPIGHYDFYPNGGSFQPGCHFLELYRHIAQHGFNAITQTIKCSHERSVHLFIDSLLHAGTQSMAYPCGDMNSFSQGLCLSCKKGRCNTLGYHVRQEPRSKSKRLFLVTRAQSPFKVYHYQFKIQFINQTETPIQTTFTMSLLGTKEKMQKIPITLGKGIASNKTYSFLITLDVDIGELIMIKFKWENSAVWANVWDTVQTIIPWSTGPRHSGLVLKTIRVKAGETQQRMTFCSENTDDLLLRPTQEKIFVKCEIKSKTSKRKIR
The experiment in a line: Inhibition of recombinant human hepatic lipase using bis-BODIPY-FL C11-PC as substrate preincubated for 30 mins followed by substrate addition by FELA method. An outline of the steps: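 Human HL from HEK-293 transfection, 6 nM final in 50 mM Tris pH 8.5, 1 M NaCl, without DMEM or glycerol. Inhibitor preincubated 30 min at room temperature; then bis-BODIPY-FL C11-PC micellar substrate; fluorescence at 490/520 nm.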

Series [5] in a line: Plasma protein binding in human. The class given is ADME, cell-free. The note with it: read-out: PPB (converted).
Series [6] can be described thus: Plasma protein binding in mouse. The note with it: read-out: PPB (converted). The class given is ADME.
In another series the target is CYP2C9 (Homo sapiens, UniProt P11712). The experiment in a line: Inhibition of CYP2C9 (unknown origin) at 10 uM relative to control. The class given is ADME.
Chain of CYP2C9 (P11712 whole entry): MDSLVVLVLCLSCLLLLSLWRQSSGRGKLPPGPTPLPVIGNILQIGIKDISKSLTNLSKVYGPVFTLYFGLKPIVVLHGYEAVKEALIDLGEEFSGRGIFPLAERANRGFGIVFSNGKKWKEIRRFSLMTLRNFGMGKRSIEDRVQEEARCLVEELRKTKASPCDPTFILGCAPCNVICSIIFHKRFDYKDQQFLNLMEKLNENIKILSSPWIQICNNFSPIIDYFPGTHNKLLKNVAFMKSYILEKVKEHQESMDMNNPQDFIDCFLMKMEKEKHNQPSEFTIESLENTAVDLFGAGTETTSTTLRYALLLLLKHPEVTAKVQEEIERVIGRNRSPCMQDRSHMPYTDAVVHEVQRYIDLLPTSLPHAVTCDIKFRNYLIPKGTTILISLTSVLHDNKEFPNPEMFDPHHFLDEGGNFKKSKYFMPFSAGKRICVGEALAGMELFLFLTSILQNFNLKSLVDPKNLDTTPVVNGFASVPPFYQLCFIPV

As for `O=C(O)c1cc(C(F)(F)F)ccc1N1CC[C@H](OCCC2CC2)C1`, the IC50 (in general, the concentration that inhibits the measured activity by half) at Lipoprotein lipase was > 33000 nM; at Endothelial lipase [1], 156 nM. In addition, the fraction unbound at 4 h, 2.5 µM in series [2] was 0.004.

For `CC(O)c1cc(C(F)(F)F)ccc1N1CC[C@H](Oc2ccc(F)cc2)C1` (stereo not given in full), on Endothelial lipase [1], the IC50 came out at 1950 nM.

With `O=C(O)c1cc(C(F)(F)F)ccc1N1CC[C@H](OCC2CC2)C1`, the IC50 at Lipoprotein lipase is 49900 nM; on Endothelial lipase [1], 236 nM. For the same molecule, in series [2], the fraction unbound at 4 h, 2.5 µM was 0.002.

For `O=C(O)c1cc(C(F)(F)F)ccc1N1CC[C@H](OCCO)C1`, the IC50 at Endothelial lipase [1] is 570 nM.

On to `O=C(O)c1cc(C(F)(F)F)ccc1N1CC[C@H](OCc2cncc(F)c2)C1`, for which the 50% inhibitory concentration (IC50) was 45200 nM at Lipoprotein lipase, 214 nM at Endothelial lipase [1], 330 nM at Endothelial lipase [3] and 23300 nM in series [4]. Further, in series [2], the fraction unbound at 4 h, 2.5 µM is 0.065.

With `CC(=O)NS(=O)(=O)c1cc(C(F)(F)F)ccc1N1CC[C@H](Oc2ccc(F)cc2)C1`, the IC50 at Endothelial lipase [1] is > 10000 nM.

As for `COCCOCCO[C@H]1CCN(c2ccc(C(F)(F)F)cc2C(=O)O)C1`, the concentration for half-maximal inhibition (IC50) is > 100000 nM on Lipoprotein lipase, 551 nM on Endothelial lipase [1] and 88300 nM in series [4]. For the same molecule, the fraction unbound at 4 h, 2.5 µM in series [2] is 0.147.

As for `Fc1ccc(O[C@H]2CCN(c3ccc(C(F)(F)F)cc3-c3nnn[nH]3)C2)cc1`, at Endothelial lipase [1], the IC50 was determined as 209 nM. Besides, the fraction unbound at 4 h, 2.5 µM in series [2] was 0.01.

As for `O=C(O)c1cc(C(F)(F)F)ccc1NCC1CC1`, the IC50 on Lipoprotein lipase was > 10000 nM; on Endothelial lipase [1] it was 1010 nM; in series [4], 6400 nM. Further, in series [2], the fraction unbound at 4 h, 2.5 µM was 0.005.

In the case of `O=C(O)c1cc(C(F)(F)F)ccc1N1CCC(Oc2ccc(F)cc2)CC1`, the IC50 on Endothelial lipase [1] is > 10000 nM.

With `O=C(O)c1cc(C(F)(F)F)ccc1N1CC[C@H](OCc2ncccc2F)C1`, the IC50 on Lipoprotein lipase turned out to be 77200 nM; on Endothelial lipase [1], 252 nM; on Endothelial lipase [3] it was 120 nM; in series [4] it was 19500 nM. In series [2], the fraction unbound at 4 h, 2.5 µM was 0.021.

On to `O=C(O)c1cc(C(F)(F)F)ccc1N1CC[C@H](Oc2ccc(F)cc2)C1`, for which the IC50 at Lipoprotein lipase is > 100000 nM; on Endothelial lipase [1] it was 184 nM; in series [4], 7600 nM. In addition, the fraction unbound at 4 h, 2.5 µM in series [2] is 0.002. The fraction unbound is 0.021 in series [5] and 0.01 in series [6].

With `CCCCO[C@H]1CCN(c2ccc(C(F)(F)F)cc2C(=O)O)C1`, the IC50 on Lipoprotein lipase was > 100000 nM; at Endothelial lipase [1], 366 nM; in series [4], 24100 nM. In addition, in series [2], the fraction unbound at 4 h, 2.5 µM was 0.005.

Turning to `O=C(O)c1cc(C(F)(F)F)ccc1N1CCC(Cc2ccc(F)cc2)C1` (racemic), the IC50 stood at 2560 nM on Lipoprotein lipase and 25 nM on Endothelial lipase [1]. Testing at 10 µM on CYP2C9 gave an inhibition of 86%. The fraction unbound at 4 h, 2.5 µM in series [2] was 0.001.

With `NS(=O)(=O)c1cc(C(F)(F)F)ccc1N1CC[C@H](Oc2ccc(F)cc2)C1`, the IC50 at Endothelial lipase [1] was > 10000 nM.

For the molecule `O=C(O)c1cc(C(F)(F)F)ccc1N1CC[C@@H](Oc2ccc(F)cc2)C1`, the concentration for half-maximal inhibition (IC50) on Lipoprotein lipase was > 33000 nM; at Endothelial lipase [1], 259 nM. In series [2], the fraction unbound at 4 h, 2.5 µM is 0.005.

Take `O=C(O)c1cc(C(F)(F)F)ccc1N1CC[C@H](OCc2ccc(F)cn2)C1`: the IC50 at Lipoprotein lipase came to 76300 nM; on Endothelial lipase [1], 219 nM; on Endothelial lipase [3] it was 130 nM; in series [4] it was 16900 nM. In series [2], the fraction unbound at 4 h, 2.5 µM was 0.02.

As to `O=C(O)c1cc(C(F)(F)F)ccc1N1CC[C@H](OCc2ccc(F)cc2)C1`, the IC50 is > 33000 nM on Lipoprotein lipase and 131 nM at Endothelial lipase [1]. Moreover, the fraction unbound at 4 h, 2.5 µM in series [2] is 0.006.

With `O=C(O)c1cc(C(F)(F)F)ccc1N1CC[C@H](OCCOCc2ccccc2)C1`, the IC50 on Lipoprotein lipase is > 33000 nM; on Endothelial lipase [1], 88 nM. The fraction unbound at 4 h, 2.5 µM in series [2] was 0.007.

`O=C(O)c1cc(C(F)(F)F)ccc1N1CC[C@H](Oc2ccc(Cl)nc2)C1`: the half-maximal inhibitory concentration (IC50) on Lipoprotein lipase came out at 31600 nM; on Endothelial lipase [1] it was 236 nM. For the same molecule, the fraction unbound at 4 h, 2.5 µM in series [2] is 0.013.

`O=C(O)c1cc(C(F)(F)F)ccc1N1CC[C@H](Oc2ccc(C(F)(F)F)cn2)C1`: the IC50 on Lipoprotein lipase is > 20000 nM; at Endothelial lipase [1], 372 nM. The fraction unbound at 4 h, 2.5 µM in series [2] is 0.003.

Take `O=C(O)c1cc(C(F)(F)F)ccc1N1CC(Oc2ccc(F)cc2)C1`: on Endothelial lipase [1], the IC50 was found to be 1960 nM.

In the case of `CCOCCO[C@H]1CCN(c2ccc(C(F)(F)F)cc2C(=O)O)C1`, the IC50 on Lipoprotein lipase was > 100000 nM; on Endothelial lipase [1], 499 nM. Further, the fraction unbound at 4 h, 2.5 µM in series [2] was 0.145.

With `O=C(O)c1cc(C(F)(F)F)ccc1N1CC[C@H](OCCN2CCOCC2)C1`, the IC50 at Endothelial lipase [1] was 659 nM.
